Laboratory results published in ChEMBL document CHEMBL1132488, “On the bioactive conformation of NAN-190 (1) and MP3022 (2), 5-HT(1A) receptor antagonists” (J Med Chem, 1999).

How the values were obtained:
Rattus norvegicus [1] = organism: Rattus norvegicus; experiment: Effect on 8-OH-DAPT- induced behavioral syndrome(FT: forepaw treading) by the compound in reserpine pretreated rats at a dose of.1; assay type: functional
Rattus norvegicus [2] = organism: Rattus norvegicus; experiment: Induction of behavioral syndrome(FBP: flat body posture) by the compound in reserpine pretreated rats at a dose of 2.; assay type: functional
Outline: (§1)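 Male Wistar rats (260–300 g), groups of 6, given reserpine 1 mg/kg sc 18 h before test. Compounds given ip as 1% Tween 80 suspension. FBP and FT rated 0–3 in 45-s sessions every 3 min, starting 3 min after dosing. Score summed over 5 periods (max 15 per symptom). Mean ± SEM; Newman–Keuls test.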

Rattus norvegicus [3] = organism: Rattus norvegicus; experiment: Effect on 8-OH-DAPT- induced behavioral syndrome(FBP: flat body posture) by the compound in reserpine pretreated rats at a dose of 2.; assay type: functional
Rattus norvegicus [4] = organism: Rattus norvegicus; experiment: Dose inhibiting 8-OH-DPAT-induced behavioral syndrome(FBP: flat body posture) by the compound in reserpine pretreated rats.
Rattus norvegicus [5] = organism: Rattus norvegicus; experiment: Effect on 8-OH-DAPT- induced behavioral syndrome(FBP: flat body posture) by the compound in reserpine pretreated rats at a dose of 8.; assay type: functional
Outline: (§2)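 Reserpinized male Wistar rats (reserpine 1 mg/kg sc, 18 h before), groups of 6. Compound given ip in 1% Tween 80 60 min before 8-OH-DPAT 5 mg/kg sc. FBP/FT rated 0–3 at 3, 6, 9, 12 and 15 min after agonist, summed (max 15). Mean ± SEM; Newman–Keuls test; ED50 with range.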

Rattus norvegicus [6] = organism: Rattus norvegicus; experiment: Induction of behavioral syndrome(FT: forepaw treading) by the compound in reserpine pretreated rats at a dose of 2.; assay type: functional
Rattus norvegicus [7] = experiment: Induction of LLR(lower lip retraction) by the compound in rats at a dose of 4 mg/kg; assay type: functional
Outline: (§3)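 Male Wistar rats, groups of 6, given compound alone ip as 1% Tween 80 suspension. Lower incisor visibility scored 0/0.5/1 at 15, 30 and 45 min after dosing, summed (max 3 per rat). Mean ± SEM versus vehicle, Newman–Keuls test; ED50 with range.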

Rattus norvegicus [8] = organism: Rattus norvegicus; experiment: Effective dose of the required to inhibit symptoms produced by 8-OH-DPAT; assay type: functional; outline: as §2
Rattus norvegicus [9] = experiment: Effect on 8-OH-DPAT-Induced LLR(lower lip retraction) in rats at a dose of 4 mg/kg; assay type: functional
Outline: (§4)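 Male Wistar rats, groups of 6. Compound given ip in 1% Tween 80 45 min before 8-OH-DPAT 1 mg/kg sc. Lower incisor visibility scored 0/0.5/1 at 15, 30 and 45 min after agonist, summed (max 3). Mean ± SEM; Newman–Keuls test; ED50 with range.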

Rattus norvegicus [10] = organism: Rattus norvegicus; experiment: Effect on 8-OH-DAPT- induced behavioral syndrome(FT: forepaw treading) by the compound in reserpine pretreated rats at a dose of 4.; assay type: functional; outline: as §2
Rattus norvegicus [11] = experiment: Induction of LLR(lower lip retraction) by the compound in rats at a dose of 1 mg/kg; assay type: functional; outline: as §3
Rattus norvegicus [12] = organism: Rattus norvegicus; experiment: Dose Inducing behavioral syndrome(FT: forepaw treading) by the compound in reserpine pretreated rats.; assay type: functional; outline: as §1
Rattus norvegicus [13] = organism: Rattus norvegicus; experiment: Effect on 8-OH-DAPT- induced behavioral syndrome(FT: forepaw treading) by the compound in reserpine pretreated rats at a dose of 2.; assay type: functional
Rattus norvegicus [14] = organism: Rattus norvegicus; experiment: Induction of behavioral syndrome(FBP: flat body posture) by the compound in reserpine pretreated rats at a dose of 8.; assay type: functional
Outline: (§5)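 Male Wistar rats (260–300 g) were given reserpine 1 mg/kg sc in saline 18 h before testing. Test compound was then given alone ip as a 1% Tween 80 suspension (2 mL/kg). FBP and FT were each scored 0–3 and summed (maximum 15). n=6 per group; mean ± SEM; Newman–Keuls test.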

Rattus norvegicus [15] = organism: Rattus norvegicus; experiment: Effect on 8-OH-DAPT- induced behavioral syndrome(FBP: flat body posture) by the compound in reserpine pretreated rats at a dose of.1; assay type: functional
Rattus norvegicus [16] = organism: Rattus norvegicus; experiment: Induction of behavioral syndrome(FBP: flat body posture) by the compound in reserpine pretreated rats at a dose of 4.; assay type: functional; outline: as §5
Rattus norvegicus [17] = organism: Rattus norvegicus; experiment: Effect on 8-OH-DAPT- induced behavioral syndrome(FBP: flat body posture) by the compound in reserpine pretreated rats at a dose of 4.; assay type: functional; outline: as §2
Rattus norvegicus [18] = organism: Rattus norvegicus; experiment: Induction of behavioral syndrome(FT: forepaw treading) by the compound in reserpine pretreated rats at a dose of.1; assay type: functional
Rattus norvegicus [19] = experiment: Effect on 8-OH-DPAT-Induced LLR(lower lip retraction) in rats at a dose of 1 mg/kg; assay type: functional; outline: as §4
Rattus norvegicus [20] = organism: Rattus norvegicus; experiment: Effect on 8-OH-DAPT- induced behavioral syndrome(FT: forepaw treading) by the compound in reserpine pretreated rats at a dose of 8.; assay type: functional; outline: as §2
Rattus norvegicus [21] = experiment: Induction of LLR(lower lip retraction) by the compound in rats at a dose of 2 mg/kg; assay type: functional; outline: as §3
Rattus norvegicus [22] = organism: Rattus norvegicus; experiment: Induction of behavioral syndrome(FT: forepaw treading) by the compound in reserpine pretreated rats at a dose of 4.; assay type: functional; outline: as §5
Rattus norvegicus [23] = organism: Rattus norvegicus; experiment: Induction of behavioral syndrome(FT: forepaw treading) by the compound in reserpine pretreated rats at a dose of 8.; assay type: functional; outline: as §5
Rattus norvegicus [24] = organism: Rattus norvegicus; experiment: Induction of behavioral syndrome(FBP: flat body posture) by the compound in reserpine pretreated rats at a dose of.1; assay type: functional
Rattus norvegicus [25] = experiment: Effect on 8-OH-DPAT-Induced LLR(lower lip retraction) in rats at a dose of 2 mg/kg; assay type: functional; outline: as §4

Molecule `COc1ccccc1N1CCN(CCCCN2C(=O)c3ccccc3C2=O)CC1` [NAN-190] has an FT mean score (Rattus norvegicus [1]) of 10.8, an FBP mean score (Rattus norvegicus [2]) of 0.2 and an FBP mean score (Rattus norvegicus [3]) of 6. For the same molecule, the ED50 (Rattus norvegicus [4]) was 2 mg/kg, the FBP mean score (Rattus norvegicus [5]) was 2.3 and the FT mean score (Rattus norvegicus [6]) was 0.2. It also gave an LLR score (Rattus norvegicus [7]) of 0.1, an ED50 (Rattus norvegicus [8]) of 1.7 mg/kg and an LLR score (Rattus norvegicus [9]) of 0.6. It also gave an FT mean score (Rattus norvegicus [10]) of 6.2, an LLR score (Rattus norvegicus [11]) of 0.1 and an ED50 (Rattus norvegicus [12]) of 2.5 mg/kg. It also gave an FT mean score (Rattus norvegicus [13]) of 5.7, an FBP mean score (Rattus norvegicus [14]) of 0.2 and an FBP mean score (Rattus norvegicus [15]) of 12.4. For the same molecule, the FBP mean score (Rattus norvegicus [16]) was 0.1, the FBP mean score (Rattus norvegicus [17]) was 2.3 and the FT mean score (Rattus norvegicus [18]) was 0.1. For the same molecule, the LLR score (Rattus norvegicus [19]) was 1.7, the FT mean score (Rattus norvegicus [20]) was 1.8 and the LLR score (Rattus norvegicus [21]) was 0.1. It also gave an FT mean score (Rattus norvegicus [22]) of 0.2, an FT mean score (Rattus norvegicus [23]) of 0.1 and an FBP mean score (Rattus norvegicus [24]) of 0.1. It also gave an LLR score (Rattus norvegicus [25]) of 1.4.
